2 molecules from ChEMBL document CHEMBL1156381, “Cacofurans A and B, new furanoditerpenes from a marine sponge” (J Nat Prod, 2001) can be followed below.

One test deals with P388. In words: Cytotoxicity against mouse P388 cells. The test is classed as functional, cell-based.
The test system of the next test is Staphylococcus aureus. The test is described as follows: Antibacterial activity against methicillin-resistant Staphylococcus aureus. The test is classed as functional, organism-based.
In the next test the test system is NBT2. The test is described as follows: Disruption of actin cytoskeleton in rat NBT2 cells at 10 ug/mL after 16 hrs by TMR-phalloidin imaging analysis. The test is classed as functional, cell-based. The method in brief: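 NBT-II rat bladder epithelial carcinoma cells were treated at 10 μg/mL. Cells were then permeabilized and stained with TMR-phalloidin to image the actin cytoskeleton, with control cells for comparison.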

The test system of the next test is Escherichia coli. In words: Antibacterial activity against Escherichia coli. It counts as functional, organism-based.
Another test has as its system Bacillus cereus. The test is described as follows: Antibacterial activity against Bacillus cereus. It counts as functional, organism-based.
The next test deals with K562. In words: Cytotoxicity against human K562 cells. It counts as functional, cell-based.
Test [1] in a line: Toxicity in sea urchin egg assessed as inhibition of development of fertilized egg by light microscopy. Also noted: species or system Tripneustes gratilla. Put shortly: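 Eggs and sperm were collected from mature Tripneustes gratilla specimens for the fertilized-egg development assay.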
A short description of test [2]: Cytotoxicity against rat NBT2 cells assessed as cell survival at 10 ug/mL after 16 hrs by phase contrast microscope. The test is classed as functional. The following applies: NBT2, 16 h, read-out: Activity. The method in brief:
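Rat bladder epithelial carcinoma NBT-II cells were exposed to 10 μg/mL test agent. Phase contrast images of control and treated cells were recorded after 16 h on an image-based high content imaging workstation.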

Values after ≈ are worked out from the molar mass of the structure shown. Active and inactive are the calls of the source. The calls are words filed in the database; no cut-off is given here.

By IC50 is commonly meant the concentration at which inhibition is half-maximal.

Consider `CC(=O)O[C@@H](Cc1ccoc1)[C@@H]1[C@@]23CCCC(C)(C)[C@@H]2CC[C@]1(C)OC3` [CACOFURAN A], for which the values for the IC50 (with P388; in the test on K562; in test [1]) were above 1 µg/mL, above 1 µg/mL and 0.5 µg/mL (≈ 1.39 µM), respectively. The outcome with Staphylococcus aureus, in the test on Escherichia coli and in the test on Bacillus cereus was inactive. Also, the outcome in the test with NBT2 was Active. Besides, the viability at 10 µg/mL in test [2] amounted to 50%.

On to `CC1(C)CCC[C@@]23CO[C@@](C)(CC[C@@H]12)[C@@H]3[C@@H](O)Cc1ccoc1` [CACOFURAN B], for which the IC50 was above 1 µg/mL in the test with P388, above 1 µg/mL in the test on K562 and 5 µg/mL (≈ 15.7 µM) in test [1]. The result with Staphylococcus aureus, in the test on Escherichia coli and in the test on Bacillus cereus was inactive. Also, the outcome with NBT2 was Active. In addition, the viability at 10 µg/mL in test [2] amounted to 50%.
